Assay results from ChEMBL document CHEMBL5724801, “EUbOPEN Chemogenomics Library - Multiplex” (2024).
Values joined by “and” are separate entries in the source; they are usually repeats but may differ in a detail not shown here. Equal entries are not always repeated.

System: HEK-293T
Test: Multiplex assay against HEK293T
Type: toxicity, cell-based
Details: human
Procedure, shortened: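 With compound added, live cells were imaged on a CQ1 microscope at 37°C and 5% CO2; staining with Hoechst33342, BioTracker Green Microtubule Cytoskeleton Dye, MitoTracker Red and Annexin V Alexa Fluor 680 had been done at seeding. The CellPathfinder machine-learning gating scheme split cells into Hoechst high-intensity objects or normal cells, normal cells into healthy, pyknosed or fragmented nuclei, and pyknosed cells into mitotic or apoptotic. The tubulin, mitochondrial-mass and membrane-permeability phenotypes are per cents of healthy-nucleus cells.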

[1] = 12 h, 1 µM, compound concentration 1 uM
[2] = 12 h, 10 µM, compound concentration 10 uM
[3] = 24 h, 1 µM, compound concentration 1 uM
[4] = 24 h, 10 µM, compound concentration 10 uM
[5] = 48 h, 1 µM, compound concentration 1 uM
[6] = 48 h, 10 µM, compound concentration 10 uM

S=C(NCCCc1c[nH]cn1)NCCCN(Cc1ccc(Cl)c(Cl)c1)c1ccc(Br)cn1
Population Apoptotic (%) [1]: 39% and 53% | Population Fragmented Nuclei (%) [1]: 8% and 5% | Population Healthy Nuclei (%) [1]: 78% and 79% | Population Hoechst High Intensity Objects (%) [1]: 17% and 6% | Population Membrane Permeable-Phenotype (%) [1]: 0% | Population Mitochondria Different-Phenotype (%) [1]: 50% and 58% | Population Mitotic Cells (%) [1]: 60% and 46% | Population Normal (%) [1]: 82% and 93% | Population Pyknosed Nuclei (%) [1]: 13% and 14% | Population Tubulin-Different-Phenotype (%) [1]: 36% and 35% | Total Cell Count [1]: 378 and 294 | Population Apoptotic (%) [2]: 90% and 77% | Population Fragmented Nuclei (%) [2]: 4% and 8% | Population Healthy Nuclei (%) [2]: 57% and 71% | Population Hoechst High Intensity Objects (%) [2]: 33% and 19% | Population Membrane Permeable-Phenotype (%) [2]: 0% | Population Mitochondria Different-Phenotype (%) [2]: 77% and 84% | Population Mitotic Cells (%) [2]: 9% and 22% | Population Normal (%) [2]: 66% and 80% | Population Pyknosed Nuclei (%) [2]: 38% and 19% | Population Tubulin-Different-Phenotype (%) [2]: 78% | Total Cell Count [2]: 242 and 229 | Population Apoptotic (%) [3]: 39% and 41% | Population Fragmented Nuclei (%) [3]: 10% and 9% | Population Healthy Nuclei (%) [3]: 73% and 81% | Population Hoechst High Intensity Objects (%) [3]: 22% and 13% | Population Membrane Permeable-Phenotype (%) [3]: 0% | Population Mitochondria Different-Phenotype (%) [3]: 45% and 48% | Population Mitotic Cells (%) [3]: 60% and 58% | Population Normal (%) [3]: 77% and 86% | Population Pyknosed Nuclei (%) [3]: 16% and 9% | Population Tubulin-Different-Phenotype (%) [3]: 32% | Total Cell Count [3]: 326 and 301 | Population Apoptotic (%) [4]: 85% and 82% | Population Fragmented Nuclei (%) [4]: 11% and 16% | Population Healthy Nuclei (%) [4]: 49% and 59% | Population Hoechst High Intensity Objects (%) [4]: 48% and 39% | Population Membrane Permeable-Phenotype (%) [4]: 1% and 0% | Population Mitochondria Different-Phenotype (%) [4]: 75% and 82% | Population Mitotic Cells (%) [4]: 14% and 17% | Population Normal (%) [4]: 51% and 61% | Population Pyknosed Nuclei (%) [4]: 39% and 23% | Population Tubulin-Different-Phenotype (%) [4]: 78% | Total Cell Count [4]: 237 and 200 | Population Apoptotic (%) [5]: 47% and 36% | Population Fragmented Nuclei (%) [5]: 14% and 17% | Population Healthy Nuclei (%) [5]: 65% and 73% | Population Hoechst High Intensity Objects (%) [5]: 36% and 27% | Population Membrane Permeable-Phenotype (%) [5]: 3% and 0% | Population Mitochondria Different-Phenotype (%) [5]: 38% and 32% | Population Mitotic Cells (%) [5]: 52% and 63% | Population Normal (%) [5]: 63% and 72% | Population Pyknosed Nuclei (%) [5]: 19% and 9% | Population Tubulin-Different-Phenotype (%) [5]: 29% and 19% | Total Cell Count [5]: 307 and 277 | Population Apoptotic (%) [6]: 84% and 75% | Population Fragmented Nuclei (%) [6]: 23% and 21% | Population Healthy Nuclei (%) [6]: 23% | Population Hoechst High Intensity Objects (%) [6]: 75% and 67% | Population Membrane Permeable-Phenotype (%) [6]: 0% | Population Mitochondria Different-Phenotype (%) [6]: 86% and 80% | Population Mitotic Cells (%) [6]: 15% and 25% | Population Normal (%) [6]: 24% and 32% | Population Pyknosed Nuclei (%) [6]: 52% and 55% | Population Tubulin-Different-Phenotype (%) [6]: 53% and 40% | Total Cell Count [6]: 256 and 203

CCc1nn2c(C)cc(C)nc2c1Cc1ccc(-c2nnc(C3CCNCC3)o2)cc1
Population Apoptotic (%) [1]: 35% and 51% | Population Fragmented Nuclei (%) [1]: 9% and 7% | Population Healthy Nuclei (%) [1]: 80% and 78% | Population Hoechst High Intensity Objects (%) [1]: 7% and 5% | Population Membrane Permeable-Phenotype (%) [1]: 0% | Population Mitochondria Different-Phenotype (%) [1]: 54% and 62% | Population Mitotic Cells (%) [1]: 64% and 48% | Population Normal (%) [1]: 92% and 94% | Population Pyknosed Nuclei (%) [1]: 10% and 13% | Population Tubulin-Different-Phenotype (%) [1]: 37% and 19% | Total Cell Count [1]: 401 and 395 | Population Apoptotic (%) [2]: 63% and 56% | Population Fragmented Nuclei (%) [2]: 6% and 4% | Population Healthy Nuclei (%) [2]: 68% and 78% | Population Hoechst High Intensity Objects (%) [2]: 11% and 12% | Population Membrane Permeable-Phenotype (%) [2]: 0% | Population Mitochondria Different-Phenotype (%) [2]: 85% and 86% | Population Mitotic Cells (%) [2]: 36% and 43% | Population Normal (%) [2]: 88% and 87% | Population Pyknosed Nuclei (%) [2]: 25% and 17% | Population Tubulin-Different-Phenotype (%) [2]: 65% and 48% | Total Cell Count [2]: 319 and 293 | Population Apoptotic (%) [3]: 44% and 34% | Population Fragmented Nuclei (%) [3]: 10% and 7% | Population Healthy Nuclei (%) [3]: 76% and 78% | Population Hoechst High Intensity Objects (%) [3]: 4% and 5% | Population Membrane Permeable-Phenotype (%) [3]: 0% | Population Mitochondria Different-Phenotype (%) [3]: 36% and 50% | Population Mitotic Cells (%) [3]: 55% and 65% | Population Normal (%) [3]: 95% and 94% | Population Pyknosed Nuclei (%) [3]: 13% | Population Tubulin-Different-Phenotype (%) [3]: 23% and 19% | Total Cell Count [3]: 529 and 542 | Population Apoptotic (%) [4]: 69% and 41% | Population Fragmented Nuclei (%) [4]: 11% and 10% | Population Healthy Nuclei (%) [4]: 72% and 77% | Population Hoechst High Intensity Objects (%) [4]: 5% and 7% | Population Membrane Permeable-Phenotype (%) [4]: 0% | Population Mitochondria Different-Phenotype (%) [4]: 73% and 78% | Population Mitotic Cells (%) [4]: 30% and 58% | Population Normal (%) [4]: 94% and 92% | Population Pyknosed Nuclei (%) [4]: 15% and 11% | Population Tubulin-Different-Phenotype (%) [4]: 50% and 45% | Total Cell Count [4]: 448 and 389 | Population Apoptotic (%) [5]: 28% and 32% | Population Fragmented Nuclei (%) [5]: 12% and 11% | Population Healthy Nuclei (%) [5]: 79% and 83% | Population Hoechst High Intensity Objects (%) [5]: 2% and 5% | Population Membrane Permeable-Phenotype (%) [5]: 0% | Population Mitochondria Different-Phenotype (%) [5]: 25% and 24% | Population Mitotic Cells (%) [5]: 71% and 67% | Population Normal (%) [5]: 97% and 94% | Population Pyknosed Nuclei (%) [5]: 8% and 5% | Population Tubulin-Different-Phenotype (%) [5]: 15% and 10% | Total Cell Count [5]: 842 and 829 | Population Apoptotic (%) [6]: 54% and 50% | Population Fragmented Nuclei (%) [6]: 14% and 12% | Population Healthy Nuclei (%) [6]: 72% and 80% | Population Hoechst High Intensity Objects (%) [6]: 4% and 3% | Population Membrane Permeable-Phenotype (%) [6]: 0% | Population Mitochondria Different-Phenotype (%) [6]: 59% and 56% | Population Mitotic Cells (%) [6]: 45% and 50% | Population Normal (%) [6]: 95% and 96% | Population Pyknosed Nuclei (%) [6]: 13% and 6% | Population Tubulin-Different-Phenotype (%) [6]: 32% and 26% | Total Cell Count [6]: 517 and 607
